From ChEMBL document CHEMBL1177766, “2-Substituted N-aryl piperazines as novel triple reuptake inhibitors for the treatment of depression” (Bioorg Med Chem Lett, 2010)

Experiment: Clearance in human liver microsomes assessed per mg of protein by LC/MS analysis
Assay type: ADME, Microsome
Procedure, shortened: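 Human liver microsomes at 0.5 mg/mL protein. Reaction started with NADPH, run at 37 °C without shaking. Aliquots taken at 0.1, 10, 20 and 30 min for LC/MS analysis. Clearance expressed in µL/min/mg.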

| SMILES | microsomal CLint |
| --- | --- |
| c1ccc(CC2CNCCN2c2ccc3[nH]ncc3c2)cc1 (stereo not drawn) | 3.8 µL/min/mg |
| c1ccc(CC2CNCCN2c2ccc3[nH]ccc3c2)cc1 (stereo not drawn) | 43.3 µL/min/mg |
| Fc1cc(N2CCNCC2Cc2ccccc2)cc2cc[nH]c12 (stereo not drawn) | 16.8 µL/min/mg |
